High-throughput results deposited in PubChem BioAssay by several laboratories.
Rows were chosen to be rich in hits. Some 1.8% of all compounds tested hit in one or more screens of this group.
Rin1 Abl inh = inhibitors of Rin1-Abl protein binding, primary screen, biochemical, TR-FRET; inhibition, % at 7.35 µM; 0.4% of 360,000 active; AID 588664, 2011; in the data active means inhibition above about 5%, passing the limit was not always enough
NR1D1 modulator = modulators of Rev-erb alpha DNA binding, primary screen, biochemical, FITC-DNA, fluorescence polarization, uHTS | Nuclear receptor subfamily 1 group D member 1 (Homo sapiens), P20393 | Rev-erbα–FITC-DNA binding, 90 min | activity, % at 10 µM | 0.79% of 370,000 active;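 active means activity above about 14%, limit read from the data; passing the limit was not always enough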;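 further: 0% = DMSO wells with 35 nM protein and 100% = DMSO wells with 750 nM protein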
Target sequence (P20393 whole entry, looked up): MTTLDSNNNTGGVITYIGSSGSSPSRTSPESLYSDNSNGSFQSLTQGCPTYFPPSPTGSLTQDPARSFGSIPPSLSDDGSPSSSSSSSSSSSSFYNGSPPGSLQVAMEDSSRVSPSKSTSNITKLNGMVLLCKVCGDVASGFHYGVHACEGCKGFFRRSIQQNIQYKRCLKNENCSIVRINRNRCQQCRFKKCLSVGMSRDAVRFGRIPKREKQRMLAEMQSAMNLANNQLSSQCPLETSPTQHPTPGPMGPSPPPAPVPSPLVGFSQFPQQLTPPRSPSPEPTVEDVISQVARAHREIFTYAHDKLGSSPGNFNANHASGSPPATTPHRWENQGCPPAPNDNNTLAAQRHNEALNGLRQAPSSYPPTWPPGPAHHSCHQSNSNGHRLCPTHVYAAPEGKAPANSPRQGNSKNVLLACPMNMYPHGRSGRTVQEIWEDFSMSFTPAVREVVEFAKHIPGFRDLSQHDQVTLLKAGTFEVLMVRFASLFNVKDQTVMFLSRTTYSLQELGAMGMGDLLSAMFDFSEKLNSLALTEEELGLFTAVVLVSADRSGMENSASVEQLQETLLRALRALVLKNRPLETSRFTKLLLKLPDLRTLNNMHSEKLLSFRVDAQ
PG9 Ab binder = binders of HIV-1 gp120 antibody PG9, primary screen, biochemical, TR-FRET; HIV-1 gp120 / PG9 antibody interaction; TR-FRET gp120-PG9 antibody binding; inhibition, % at 6.7 µM; 0.43% of 360,000 active; AID 624416, 2012; in the data active means inhibition above about 8.5%
TbMetRS inhib = T. brucei MetRS inhibitors, primary screen, biochemical, luminescence. methionyl-tRNA synthetase (Trypanosoma brucei brucei). purified T. brucei MetRS, ATP depletion, Kinase-Glo luminescence. inhibition, % at 11.9 µM. 0.4% of 360,000 active. AID 624268, 2012;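 active means inhibition above a per-plate cutoff of the control wells' mean inhibition plus 3 SD, cut at about 5.5% in these data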;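 further: 0% = DMSO wells median and 100% = median of wells with control inhibitor compound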
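Material: parasite MetRS enzyme / Replication: singlicate, one well per compound / Signal: luminescence of leftover ATP / Schedule: 2 h aminoacylation at 25 °C after 15 min preincubation / Medium: HEPES-MgCl2-KCl buffer plus DTT, spermine, BSA, pyrophosphatase / Doses: 11.9 µM single point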
PG9 binder conf = binders of anti-gp120 antibody PG9, confirmation, biochemical, TR-FRET. TR-FRET PG9 antibody binding. inhibition, % at 6.7 µM. shares compounds with PG9 Ab binder. 90% of 1,500 active; in the data active means inhibition above about 9%
PGV04 counter = binders of control antibody PGV04, counter-screen for PG9 antibody binder project, biochemical, TR-FRET, distinct HIV envelope site | shares compounds with PG9 Ab binder | TR-FRET PGV04 antibody-gp120 binding | inhibition, % at 6.7 µM | 95% of 1,500 active | AID 651604, 2012; in the data active means inhibition above about 9.5%
PG9 bind DR = small-molecule binders of antibody PG9, dose response, biochemical, TR-FRET, HIV-1 gp120 antibody; 95 tested, under 10 active; shares compounds with PG9 Ab binder; AID 651848, 2012; IC50, µM; TR-FRET PG9 antibody-gp120 binding inhibition; in the data active means IC50 below about 10 µM
PGV04 binding DR = binders of control antibody PGV04, dose response, counter-screen for PG9 antibody binder project, biochemical, TR-FRET, distinct HIV envelope site; TR-FRET binding to control antibody PGV04; 20% of 95 active; IC50, µM; shares compounds with PG9 Ab binder
PG126 binding DR = binders of control antibody PG126, dose response, counter-screen for PG9 antibody binder project, biochemical, TR-FRET, distinct HIV envelope site. TR-FRET binding to antibody PG126, counterscreen. IC50, µM. 20% of 95 active. AID 651939, 2012. shares compounds with PG9 Ab binder
* = called active by the depositor. Unless noted, no stated cut-off is given here; in the data, active means IC50 below about 9 µM; inactive means the rest.

Results for O=C(Cn1nnc(-c2ccccc2Cl)n1)NCc1ccc2c(c1)OCO2 ?
Rin1 Abl inh: -2; NR1D1 modulator: 0; PG9 Ab binder: 10*; TbMetRS inhib: -1; PG9 binder conf: 11*; PGV04 counter: 14*

What do the screens show for `COCCNC(=O)c1cc(-c2cccnc2)nc2ccc(Br)cc12`?
Rin1 Abl inh: -11; NR1D1 modulator: -3; PG9 Ab binder: 8.6*; TbMetRS inhib: 0; PG9 binder conf: 8; PGV04 counter: 14*

Results for O=S(=O)(c1ccccc1)c1nc(-c2ccc(F)cc2)oc1NCC1CCCO1 (configuration not stated) ?
Rin1 Abl inh: 2; NR1D1 modulator: -1; PG9 Ab binder: 1; TbMetRS inhib: 0

How did CCOC(=O)C1=C(C)NC(SCC(N)=O)=C(C#N)C1c1ccncc1 (configuration not stated) do in these assays?
Rin1 Abl inh: 4; NR1D1 modulator: -2; PG9 Ab binder: 0; TbMetRS inhib: 0

How did O=C1NC[C@H](c2ccccc2)N(CCC23CC4CC(CC(C4)C2)C3)C1=O do in these assays?
Rin1 Abl inh: 2; NR1D1 modulator: 4; PG9 Ab binder: -1; TbMetRS inhib: 0

What do the screens show for `Cc1c(Br)c(O)c(Br)c2sc(=O)oc12`?
Rin1 Abl inh: 1; NR1D1 modulator: -3; PG9 Ab binder: 18*; TbMetRS inhib: 0; PG9 binder conf: 11*; PGV04 counter: 21*

How did CCCc1cc(=O)oc2cc(C)cc(O)c12 do in these assays?
Rin1 Abl inh: -12; NR1D1 modulator: -1; PG9 Ab binder: 9.3*; TbMetRS inhib: 1; PG9 binder conf: 14*; PGV04 counter: 19*

Results for O=C1N/C(=N\c2ccccn2)SC1Cc1ccc(Cl)cc1 (configuration not stated) ?
Rin1 Abl inh: 1; NR1D1 modulator: 13; PG9 Ab binder: 9.3*; TbMetRS inhib: 0; PG9 binder conf: 17*; PGV04 counter: 29*

How did CC(=O)c1ccc(NC(=O)c2ccc(S(=O)(=O)N3CCCC3)cc2)cc1 do in these assays?
Rin1 Abl inh: -1; NR1D1 modulator: 4; PG9 Ab binder: -3; TbMetRS inhib: -1

How did CCCc1cc(=O)n2[nH]c(-c3cccc(Br)c3)cc2n1 do in these assays?
Rin1 Abl inh: -1; NR1D1 modulator: 23; PG9 Ab binder: 16*; TbMetRS inhib: -1; PG9 binder conf: 18*; PGV04 counter: 29*

How did O=C1COc2ccc(C(=O)COC(=O)CCSc3ccc(Cl)cc3)cc2N1 do in these assays?
Rin1 Abl inh: -4; NR1D1 modulator: 17; PG9 Ab binder: 13*; TbMetRS inhib: 0; PG9 binder conf: 30*; PGV04 counter: 44*

Results for N#Cc1cnn2c(N)c(-c3ccc(Cl)cc3)cnc12 ?
Rin1 Abl inh: 1; NR1D1 modulator: 1; PG9 Ab binder: 16*; TbMetRS inhib: 0; PG9 binder conf: 24*; PGV04 counter: 43*

Results for Cc1cc(NC(=O)COc2ccc3c(C)c(C)c(=O)oc3c2)no1 ?
Rin1 Abl inh: 0; NR1D1 modulator: -1; PG9 Ab binder: -2; TbMetRS inhib: 0

Results for CCOC(=O)C1=C(C)NC(SCC(N)=O)=C(C#N)C1c1ccccc1 (configuration not stated) ?
Rin1 Abl inh: -1; NR1D1 modulator: 5; PG9 Ab binder: 14*; TbMetRS inhib: -1; PG9 binder conf: 8; PGV04 counter: 10*

How did O=S(=O)(Nc1cccnc1)c1ccc(Br)c2ccccc12 do in these assays?
Rin1 Abl inh: -14; NR1D1 modulator: 5; PG9 Ab binder: 15*; TbMetRS inhib: -1; PG9 binder conf: 24*; PGV04 counter: 30*

Results for COC(=O)Cc1c(C)c2c(O)cc(C)cc2oc1=O ?
Rin1 Abl inh: -27; NR1D1 modulator: -1; PG9 Ab binder: 10*; TbMetRS inhib: -2; PG9 binder conf: 18*; PGV04 counter: 18*; PG9 bind DR: inactive; PGV04 binding DR: inactive; PG126 binding DR: inactive

Results for CC1NC(=O)c2cc3ccccc3cc2-n2c1nc1cc(F)ccc1c2=O (configuration not stated) ?
Rin1 Abl inh: -3; NR1D1 modulator: 5; PG9 Ab binder: 0; TbMetRS inhib: 1

Results for CN(C)c1ccsc1C(=O)NNS(=O)(=O)c1ccc(Cl)cc1 ?
Rin1 Abl inh: -1; NR1D1 modulator: -5; PG9 Ab binder: -2; TbMetRS inhib: 0

How did CCOc1ccc(C(=O)OCC(=O)NCCNC(=O)COC(=O)c2ccc(OCC)cc2)cc1 do in these assays?
Rin1 Abl inh: 0; NR1D1 modulator: -1; PG9 Ab binder: 9.1*; TbMetRS inhib: 0; PG9 binder conf: 14*; PGV04 counter: 17*

What do the screens show for `O=C(NCCc1cccc(Cl)c1)c1ccc(Cl)c([N+](=O)[O-])c1`?
Rin1 Abl inh: -1; NR1D1 modulator: 9; PG9 Ab binder: -1; TbMetRS inhib: 2

How did Cc1nn(C)c(Cl)c1C(=O)NC(C(=O)O)c1ccccc1 (configuration not stated) do in these assays?
Rin1 Abl inh: -1; NR1D1 modulator: -5; PG9 Ab binder: -2; TbMetRS inhib: -1

What do the screens show for `CC(=O)c1ccc(N2CCN(S(=O)(=O)c3ccc4c(c3)NC(=O)CC(=O)N4)CC2)cc1`?
Rin1 Abl inh: 1; NR1D1 modulator: 7; PG9 Ab binder: 13*; TbMetRS inhib: 0; PG9 binder conf: 17*; PGV04 counter: 30*

What do the screens show for `CSc1ccccc1NC(=O)CN(C)C(=O)c1c(C)nn(Cc2ccccc2)c1C`?
Rin1 Abl inh: 3; NR1D1 modulator: -5; PG9 Ab binder: 0; TbMetRS inhib: 0

How did CCOC(=O)C(C#N)C(=N)C1C(=O)OC2CCCCC21 (configuration not stated) do in these assays?
Rin1 Abl inh: 3; NR1D1 modulator: 13; PG9 Ab binder: 0; TbMetRS inhib: 0
